Assay results: ChEMBL document CHEMBL2062417, “Biotinylated quercetin as an intrinsic photoaffinity proteomics probe for the identification of quercetin target proteins” (Bioorg Med Chem, 2011)
Active and inactive are the calls of the source. No cut-off for these calls is given here.

Tests used:
[1] = target: Eukaryotic translation initiation factor 3 subunit F (Homo sapiens) (UniProt O00303); experiment: Binding affinity to EIF3F in human Jurkat cells at 150 uM followed by UV irradiation for 30 mins with Wood's glass filtered medium pressure mercury arc light after cell lysis measured after denaturing wash by SDS-PAGE based pull down assay
Procedure, shortened: (§1)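 Jurkat cells were grown in RPMI with 10% FBS (about 15×10^6 cells) and treated 2 h with 150 μM BioQ in 3% aqueous DMSO. They were heat-shocked at 43 °C for 30 min, recovered 1 h at 37 °C, and UV-irradiated (320–400 nm, peak 365 nm, 30 min, 4 °C) before or after sonication lysis. Streptavidin-agarose capture ran 1 h. Beads were washed ≥3× with lysis buffer or 2% SDS Tris pH 7.4, boiled, run on 12% SDS-PAGE and silver-stained.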

[2] = target: T1, Ubiquitin-like modifier-activating enzyme 1 (Homo sapiens) (UniProt P22314); experiment: Binding affinity to UBA1 in human Jurkat cells at 150 uM followed by UV irradiation for 30 mins with Wood's glass filtered medium pressure mercury arc light prior to cell lysis measured after denaturing wash by LC-MS/MS based pull down assay
T1 sequence (whole entry): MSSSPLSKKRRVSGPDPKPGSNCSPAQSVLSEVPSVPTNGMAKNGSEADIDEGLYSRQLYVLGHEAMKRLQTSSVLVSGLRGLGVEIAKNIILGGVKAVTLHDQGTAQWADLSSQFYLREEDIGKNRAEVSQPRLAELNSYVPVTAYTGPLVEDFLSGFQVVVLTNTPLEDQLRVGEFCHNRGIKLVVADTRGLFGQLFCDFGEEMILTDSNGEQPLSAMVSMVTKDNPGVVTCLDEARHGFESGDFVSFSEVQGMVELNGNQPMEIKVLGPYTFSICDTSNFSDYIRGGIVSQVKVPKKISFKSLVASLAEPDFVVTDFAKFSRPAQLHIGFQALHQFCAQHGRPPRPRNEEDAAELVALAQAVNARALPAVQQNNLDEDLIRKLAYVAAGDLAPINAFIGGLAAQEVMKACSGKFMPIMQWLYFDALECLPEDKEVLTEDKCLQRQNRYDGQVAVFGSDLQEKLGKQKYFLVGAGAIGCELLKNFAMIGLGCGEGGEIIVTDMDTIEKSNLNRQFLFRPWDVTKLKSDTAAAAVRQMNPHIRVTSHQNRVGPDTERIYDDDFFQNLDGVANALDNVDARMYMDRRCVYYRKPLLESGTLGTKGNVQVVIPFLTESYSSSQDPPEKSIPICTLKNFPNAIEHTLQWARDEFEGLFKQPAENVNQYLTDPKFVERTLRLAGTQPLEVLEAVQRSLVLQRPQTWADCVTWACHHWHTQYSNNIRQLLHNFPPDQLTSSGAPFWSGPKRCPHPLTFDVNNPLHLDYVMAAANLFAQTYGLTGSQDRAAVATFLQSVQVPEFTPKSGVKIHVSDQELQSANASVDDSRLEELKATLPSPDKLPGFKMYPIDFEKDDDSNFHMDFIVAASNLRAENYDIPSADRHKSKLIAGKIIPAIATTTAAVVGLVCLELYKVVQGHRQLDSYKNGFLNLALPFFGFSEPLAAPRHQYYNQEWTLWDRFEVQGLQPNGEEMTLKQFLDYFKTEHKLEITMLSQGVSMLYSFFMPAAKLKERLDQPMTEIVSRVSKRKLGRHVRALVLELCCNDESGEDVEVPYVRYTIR
Procedure, shortened: (§2)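 Silver-stained bands from cells irradiated before lysis were excised, destained, reduced with 10 mM DTT, alkylated with 50 mM iodoacetamide and digested with trypsin overnight. Peptides were extracted in 1% TFA/50% acetonitrile. Nano-C18 LC used a 2–50% acetonitrile gradient with 0.1% formic acid over 50 min at 260 nL/min, followed by MS/MS identification.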

[3] = target: ATP synthase F(1) complex subunit beta, mitochondrial (Homo sapiens) (UniProt P06576); experiment: Binding affinity to ATP5B in human Jurkat cells at 150 uM followed by UV irradiation for 30 mins with Wood's glass filtered medium pressure mercury arc light prior to cell lysis measured after denaturing wash by SDS-PAGE based pull down assay; procedure, shortened: as §1
[4] = target: T1, Ubiquitin-like modifier-activating enzyme 1 (Homo sapiens); experiment: Binding affinity to UBA1 in human Jurkat cells at 150 uM followed by UV irradiation for 30 mins with Wood's glass filtered medium pressure mercury arc light prior to cell lysis measured after denaturing wash by SDS-PAGE based pull down assay; procedure, shortened: as §1
[5] = target: Heat shock-related 70 kDa protein 2 (Homo sapiens) (UniProt P54652); experiment: Binding affinity to HSPA2 in human Jurkat cells at 150 uM followed by UV irradiation for 30 mins with Wood's glass filtered medium pressure mercury arc light prior to cell lysis measured after denaturing wash by SDS-PAGE based pull down assay; procedure, shortened: as §1
[6] = target: T1, Ubiquitin-like modifier-activating enzyme 1 (Homo sapiens); experiment: Binding affinity to UBA1 in human Jurkat cells at 150 uM followed by UV irradiation for 30 mins with Wood's glass filtered medium pressure mercury arc light after cell lysis measured after denaturing wash by SDS-PAGE based pull down assay; procedure, shortened: as §1
[7] = target: Casein kinase II subunit alpha (Homo sapiens) (UniProt P68400); experiment: Binding affinity to CK2alpha at 150 uM followed by UV irradiation for 30 mins with Wood's glass filtered medium pressure mercury arc light by SDS-PAGE based pull down assay
Procedure, shortened: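 CK2 (17.5–70 nM) was mixed with 150 μM BioQ in 400 μL 10 mM PBS pH 7.2 with protease inhibitors, with or without 10 mM MgCl2 and 2 μM ATP. Samples were irradiated 30 min on ice (320–400 nm, peak 365 nm) or left unirradiated. Capture was on streptavidin agarose for 1 h, with washes in lysis buffer or 2% SDS Tris buffer, then boiling, SDS-PAGE and silver staining.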

[8] = target: Heat shock protein HSP 90-alpha (Homo sapiens) (UniProt P07900); experiment: Binding affinity to HSP90AA1 in human Jurkat cells at 150 uM followed by UV irradiation for 30 mins with Wood's glass filtered medium pressure mercury arc light prior to cell lysis measured after denaturing wash by LC-MS/MS based pull down assay; procedure, shortened: as §2
[9] = target: Calcium/calmodulin-dependent protein kinase type II subunit beta (Homo sapiens, UniProt Q13554); experiment: Inhibition of CAMK2 using autocamtide-2 as substrate after 30 mins by PKLight assay
[10] = target: Heat shock-related 70 kDa protein 2 (Homo sapiens) (UniProt P54652); experiment: Binding affinity to HSPA2 in human Jurkat cells at 150 uM followed by UV irradiation for 30 mins with Wood's glass filtered medium pressure mercury arc light prior to cell lysis measured after denaturing wash by LC-MS/MS based pull down assay; procedure, shortened: as §2
[11] = system: Jurkat; experiment: Binding affinity to quercetin binding protein in human Jurkat cells at 150 uM after 30 mins followed by denaturing wash by SDS-PAGE based pull down assay in presence of heat shock; format: cell-based
[12] = target: RuvB-like 2 (Homo sapiens) (UniProt Q9Y230); experiment: Binding affinity to RUVBL2 in human Jurkat cells at 150 uM followed by UV irradiation for 30 mins with Wood's glass filtered medium pressure mercury arc light prior to cell lysis measured after denaturing wash by LC-MS/MS based pull down assay; procedure, shortened: as §2
RuvB-like 2 (Homo sapiens), sequence (Q9Y230 whole entry): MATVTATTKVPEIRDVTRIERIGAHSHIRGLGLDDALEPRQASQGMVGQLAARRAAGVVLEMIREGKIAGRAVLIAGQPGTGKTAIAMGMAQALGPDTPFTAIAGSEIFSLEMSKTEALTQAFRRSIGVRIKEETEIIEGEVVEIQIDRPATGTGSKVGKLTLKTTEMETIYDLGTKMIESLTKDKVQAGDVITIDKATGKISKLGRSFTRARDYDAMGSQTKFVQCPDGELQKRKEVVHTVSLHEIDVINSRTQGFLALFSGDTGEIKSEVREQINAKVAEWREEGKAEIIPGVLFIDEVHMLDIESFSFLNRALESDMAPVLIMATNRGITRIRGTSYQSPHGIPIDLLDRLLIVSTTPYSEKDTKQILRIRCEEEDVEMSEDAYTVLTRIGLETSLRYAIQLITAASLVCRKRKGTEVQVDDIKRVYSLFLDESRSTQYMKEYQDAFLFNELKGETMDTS

Heat shock-related 70 kDa protein 2 (Homo sapiens), sequence (P54652 whole entry): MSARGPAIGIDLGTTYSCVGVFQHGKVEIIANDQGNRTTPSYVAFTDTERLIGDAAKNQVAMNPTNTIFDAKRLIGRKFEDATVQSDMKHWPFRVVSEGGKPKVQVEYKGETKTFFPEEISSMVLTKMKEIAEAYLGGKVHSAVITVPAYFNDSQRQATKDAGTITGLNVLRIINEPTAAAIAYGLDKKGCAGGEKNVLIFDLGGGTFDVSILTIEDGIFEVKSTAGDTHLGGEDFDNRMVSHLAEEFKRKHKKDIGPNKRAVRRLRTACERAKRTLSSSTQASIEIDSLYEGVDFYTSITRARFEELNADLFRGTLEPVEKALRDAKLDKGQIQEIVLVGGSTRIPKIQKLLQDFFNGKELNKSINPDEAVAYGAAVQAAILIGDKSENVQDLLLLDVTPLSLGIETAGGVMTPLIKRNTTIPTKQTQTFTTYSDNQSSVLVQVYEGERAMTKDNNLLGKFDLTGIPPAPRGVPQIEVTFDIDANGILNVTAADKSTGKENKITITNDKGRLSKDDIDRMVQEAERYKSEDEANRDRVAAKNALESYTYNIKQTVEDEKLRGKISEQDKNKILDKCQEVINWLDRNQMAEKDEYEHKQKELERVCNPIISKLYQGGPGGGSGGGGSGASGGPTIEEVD
Calcium/calmodulin-dependent protein kinase type II subunit beta, sequence (Q13554 whole entry): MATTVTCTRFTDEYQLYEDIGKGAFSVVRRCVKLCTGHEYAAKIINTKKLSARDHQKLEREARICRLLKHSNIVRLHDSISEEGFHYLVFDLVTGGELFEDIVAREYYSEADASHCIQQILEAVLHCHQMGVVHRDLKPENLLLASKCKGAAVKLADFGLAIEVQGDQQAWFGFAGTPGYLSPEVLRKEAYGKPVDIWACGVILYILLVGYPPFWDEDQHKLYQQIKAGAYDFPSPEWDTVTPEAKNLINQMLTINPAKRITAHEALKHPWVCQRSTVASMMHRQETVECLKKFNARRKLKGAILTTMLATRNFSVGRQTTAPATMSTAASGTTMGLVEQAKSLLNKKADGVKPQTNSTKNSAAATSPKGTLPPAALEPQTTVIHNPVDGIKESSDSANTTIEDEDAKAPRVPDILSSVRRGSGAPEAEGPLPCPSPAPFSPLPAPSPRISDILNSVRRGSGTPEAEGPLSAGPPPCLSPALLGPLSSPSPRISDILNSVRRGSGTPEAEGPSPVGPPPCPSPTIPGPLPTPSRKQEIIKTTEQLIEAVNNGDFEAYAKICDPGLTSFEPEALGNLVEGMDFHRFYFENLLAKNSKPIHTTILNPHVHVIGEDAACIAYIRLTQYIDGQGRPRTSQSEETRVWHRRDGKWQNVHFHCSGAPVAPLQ
Eukaryotic translation initiation factor 3 subunit F (Homo sapiens), sequence (O00303 whole entry): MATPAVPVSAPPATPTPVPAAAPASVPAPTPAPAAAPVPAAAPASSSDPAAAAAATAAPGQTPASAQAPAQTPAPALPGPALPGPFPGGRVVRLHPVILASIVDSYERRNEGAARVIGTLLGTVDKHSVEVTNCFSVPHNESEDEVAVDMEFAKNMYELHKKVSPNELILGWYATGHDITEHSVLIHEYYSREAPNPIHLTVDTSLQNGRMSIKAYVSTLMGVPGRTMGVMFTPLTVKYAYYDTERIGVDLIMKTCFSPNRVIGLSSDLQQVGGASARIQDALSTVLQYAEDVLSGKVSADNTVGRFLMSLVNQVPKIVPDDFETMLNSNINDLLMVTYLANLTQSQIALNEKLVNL
ATP synthase F(1) complex subunit beta, mitochondrial (Homo sapiens), sequence (P06576 whole entry, one chain of several): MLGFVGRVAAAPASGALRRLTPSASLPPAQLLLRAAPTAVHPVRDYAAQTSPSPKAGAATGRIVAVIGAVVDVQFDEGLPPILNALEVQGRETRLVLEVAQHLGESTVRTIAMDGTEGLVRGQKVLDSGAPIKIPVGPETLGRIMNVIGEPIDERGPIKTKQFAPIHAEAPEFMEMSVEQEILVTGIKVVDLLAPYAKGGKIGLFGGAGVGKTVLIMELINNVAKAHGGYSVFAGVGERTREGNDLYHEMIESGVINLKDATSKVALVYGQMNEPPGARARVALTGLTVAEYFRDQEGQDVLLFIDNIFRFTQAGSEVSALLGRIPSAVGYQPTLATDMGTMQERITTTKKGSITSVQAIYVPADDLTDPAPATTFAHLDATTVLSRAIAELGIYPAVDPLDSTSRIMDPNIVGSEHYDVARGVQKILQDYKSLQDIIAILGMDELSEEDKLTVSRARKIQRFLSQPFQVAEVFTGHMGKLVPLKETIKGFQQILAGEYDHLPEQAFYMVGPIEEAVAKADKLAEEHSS
Casein kinase II subunit alpha (Homo sapiens), sequence (P68400 whole entry, looked up): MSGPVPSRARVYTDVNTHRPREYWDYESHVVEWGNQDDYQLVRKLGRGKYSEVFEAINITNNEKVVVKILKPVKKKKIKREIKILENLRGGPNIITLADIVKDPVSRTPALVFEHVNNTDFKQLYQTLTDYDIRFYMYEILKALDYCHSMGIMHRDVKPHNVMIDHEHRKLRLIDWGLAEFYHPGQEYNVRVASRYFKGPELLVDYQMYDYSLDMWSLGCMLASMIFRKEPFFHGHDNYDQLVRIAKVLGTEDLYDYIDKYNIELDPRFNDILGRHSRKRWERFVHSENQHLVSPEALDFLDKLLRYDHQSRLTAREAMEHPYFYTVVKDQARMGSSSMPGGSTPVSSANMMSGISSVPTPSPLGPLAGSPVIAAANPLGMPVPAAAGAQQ

Activity [1]: Active
Activity [2]: Active
Activity [3]: Active
Activity [4]: Active
Activity [5]: Active
Activity [6]: Active
Activity [7]: Active
Activity [8]: Active
IC50 [9]: 25.9 µM
Activity [10]: Active
Activity [12]: Active
SMILES: O=C(CCCC[C@@H]1SC[C@@H]2NC(=O)N[C@@H]21)NCCOCCOCCNC(=O)COc1cc(O)c2c(=O)c(O)c(-c3ccc(O)c(O)c3)oc2c1
Activity [11]: Active
